In article PMC10108379 (RSC Advances, 2023):

Experiments:
[1] = Pharmacokinetics in rat plasma after oral administration of AR and SAR extracts; assay type: in vivo, Sprague-Dawley (SD) rats
[2] = Stability of the three components in rat plasma; assay type: in vitro ADME; conditions: for Stability, RE: n = 6
Outline: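 Blank rat plasma spiked with each analyte at low, medium and high QC levels, then subjected to repeated freeze–thaw cycles. Samples were thawed to room temperature and precipitated with cold methanol containing puerarin as internal standard, then vortexed 3 min and centrifuged at 12 000 rpm for 15 min. Analysis was by UPLC-MS/MS on an HSS T3 column at 30 °C (0.1% formic acid water/acetonitrile gradient). Acceptance limit: within 15%.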

HepG-2 cells = conditions: previous PD experiments of the group; cited from earlier work
[3] = rat plasma, oral AR extract 5 mL kg^−1, n = 6
[4] = freeze–thaw cycles, high QC (200 / 300 / 250 μg mL^−1)
[5] = −20 °C for 30 days, high QC (200 / 300 / 250 μg mL^−1)

Row | Structure (SMILES) | increase of AUC after administration of the SAR extract ([1]; SAR group compared to AR group, rats, oral) [%] | T max [1, 3] [h] | t 1/2 [1, 3] [h] | Stability, RE [2, 4] [%] | Stability, RE [2, 5] [%] | glucose consumption of HepG-2 cells (HepG-2 cells) | C max [1, 3] [ng/mL] | relative error (RE) after each stability experiment ([2]; 4 °C 24 h, −20 °C 30 days, freeze–thaw cycles, all QC levels) [%] | Stability, RE ([2]; autosampler at 4 °C for 24 h, low QC (2.0 / 3.0 / 2.5 μg mL^−1)) [%] | Stability, RE ([2]; freeze–thaw cycles, low QC (2.0 / 3.0 / 2.5 μg mL^−1)) [%] | Stability, RE ([2]; freeze–thaw cycles, medium QC (20.0 / 30.0 / 25.0 μg mL^−1)) [%] | Stability, RE ([2]; −20 °C for 30 days, low QC (2.0 / 3.0 / 2.5 μg mL^−1)) [%] | Stability, RE ([2]; −20 °C for 30 days, medium QC (20.0 / 30.0 / 25.0 μg mL^−1)) [%]
1 | O=c1c2cc(O)c(O)cc2oc2cc(O)c([C@@H]3O[C@H](CO)[C@@H](O)[C@H](O)[C@H]3O)c(O)c12 [Mangiferin, mangiferin] | 22.3 | 5.76 ± 0.52 | 3.01 ± 0.36 | 10.2 | 2.3 | improved the glucose consumption |  |  |  |  |  |  | 
2 | C[C@H]1CC[C@@]2(OC1)O[C@H]1C[C@H]3[C@@H]4CC[C@@H]5C[C@@H](O[C@@H]6O[C@H](CO)[C@H](O)[C@H](O)[C@H]6O[C@@H]6O[C@H](CO)[C@@H](O)[C@H](O)[C@H]6O)CC[C@]5(C)[C@H]4CC[C@]3(C)[C@H]1[C@@H]2C [Timosaponin AIII, timosaponin AIII] |  |  |  | 3.8 | 10.6 | improved the glucose consumption | 3.67 ± 0.51 | ≤ 10.6 | 1.3 | −0.1 | 6.8 | 2.2 | 6.3
